# Assay outcomes deposited in PubChem by several laboratories.
# A selection: hits, their analogues and other compounds. The true share with any hit is near 2.5%.
# Beta2AR agonist: activates human beta-2 adrenergic receptor causing internalization. Am2.2-beta2AR cells, FAP receptor internalization, flow cytometry. response, % (concentration not given with the values). actives 0.43% (n = 340,000). AID 504454;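 active means response above a set limit, near 3 SD of response in nonfluorescent compounds, cut at about 42% in these data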
# Arr AP2 block: inhibitors of human beta-arrestin and AP2 interaction. inhibition, % at 10 µM. FITC-arrestin peptide / GST-AP2 beads, flow cytometry; AP2 beta2 appendage carries R879A mutation. actives 0.31% (n = 340,000);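 active means inhibition above a set limit, near 3 SD of compounds lacking own fluorescence, cut at about 54% in these data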
#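 System: GST-tagged AP2 beta2-adaptin appendage (R879A) on 4 µm glutathione beads / Reagent: FITC-arrestin peptide, 50 nM / Detection: HyperCyt-sampled flow cytometry, FL1 channel, ex 488/em 535 nm / Timing: 12 min plus 1 h, RT / Buffer or medium: PBS plus Tween 20 (0.05%) and BSA (0.1%)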
# MBD2 inh: inhibitors of human MBD2 binding to methylated oligonucleotide; TR-FRET; AID 686964; inhibition, % at 4.4 µM; Q9UBB5; actives 0.31% (n = 370,000); in the data active means inhibition above about 13%
# Rin1-Abl PPI inh: blocks binding of human Rin1 to Abl. inhibition, % at 7.35 µM. actives 0.4% (n = 360,000). TR-FRET Rin1/Abl binding, biochemical. AID 588664. P00519+Q13671; in the data active means inhibition above about 5%, passing the limit was not always enough
# UHRF1 binding: UHRF1 methyl-DNA binding inhibition; UHRF1 binding to methylated oligo, TR-FRET; inhibition, % at 4.4 µM; actives 0.75% (n = 370,000); AID 687016; in the data active means inhibition above about 21%;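 further: UHRF1 SRA domain binding a hemimethylated CpG hairpin DNA probe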
# ABHD5 PLIN5 PPI: inhibitors of human ABHD5-perilipin-5 interaction; Q00G26+Q8WTS1; Split G. princeps luciferase complementation, luminescence, 4 h; inhibition, % at 4 µM; actives 0.78% (n = 360,000); AID 602281;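 active means inhibition above the mean inhibition across every tested compound plus 3 SD, cut at about 22% in these data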
# Target sequence (Q00G26 whole entry, looked up): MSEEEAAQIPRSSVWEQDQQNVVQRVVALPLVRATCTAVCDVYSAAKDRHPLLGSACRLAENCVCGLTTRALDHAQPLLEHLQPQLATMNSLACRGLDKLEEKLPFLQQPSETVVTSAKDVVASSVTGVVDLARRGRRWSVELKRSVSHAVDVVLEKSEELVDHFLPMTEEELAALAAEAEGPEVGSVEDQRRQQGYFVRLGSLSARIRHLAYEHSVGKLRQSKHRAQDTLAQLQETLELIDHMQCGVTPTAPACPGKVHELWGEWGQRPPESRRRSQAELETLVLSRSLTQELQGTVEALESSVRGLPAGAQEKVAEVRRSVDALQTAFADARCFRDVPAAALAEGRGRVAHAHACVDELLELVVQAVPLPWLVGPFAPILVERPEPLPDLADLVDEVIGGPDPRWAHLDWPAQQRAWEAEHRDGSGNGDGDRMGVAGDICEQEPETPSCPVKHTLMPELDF
# Target sequence (Q8WTS1 whole entry, looked up): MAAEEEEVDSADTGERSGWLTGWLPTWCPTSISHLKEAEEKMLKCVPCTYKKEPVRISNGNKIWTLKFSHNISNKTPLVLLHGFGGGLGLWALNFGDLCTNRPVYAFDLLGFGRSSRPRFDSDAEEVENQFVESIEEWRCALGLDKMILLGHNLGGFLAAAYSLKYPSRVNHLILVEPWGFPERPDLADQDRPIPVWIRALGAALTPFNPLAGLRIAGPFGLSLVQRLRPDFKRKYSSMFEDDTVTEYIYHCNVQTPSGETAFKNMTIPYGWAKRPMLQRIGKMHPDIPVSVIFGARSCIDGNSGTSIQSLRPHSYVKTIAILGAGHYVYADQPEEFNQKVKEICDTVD
# Numbers stand for hits; . = inactive; / = not tested or not shown.
SMILES,Beta2AR agonist,Arr AP2 block,MBD2 inh,Rin1-Abl PPI inh,UHRF1 binding,ABHD5 PLIN5 PPI
COc1ccc(CC2c3cc(OC)c(OC)cc3CCN2C)cc1OC (stereo not given),.,.,.,.,.,.
CC(C)(C)n1nnnc1C1CN=C(c2ccccc2)c2ccccc2N1 (stereo not given),/,/,.,/,.,/
C=C(C)[C@@]12OC3(c4ccccc4)O[C@@H]1C1[C@@H]4O[C@]4(CO)[C@@H](O)[C@]4(O)C(=O)C(C)=C[C@H]4[C@@]1(O3)[C@H](C)[C@H]2OC(=O)/C=C/C=C/c1ccccc1 (stereo not given in full),111.6,.,/,.,/,.
Cc1cc2c(C(C)C)c(O)c(O)c(C=O)c2c(O)c1-c1c(C)cc2c(C(C)C)c(O)c(O)c(C=O)c2c1O,/,/,.,15.6,.,.
O=C(Cn1ncc2c3ccccc3n(Cc3ccccc3F)c2c1=O)N1CCC2(CC1)OCCO2,51,.,.,.,.,.
C[C@@H]1CNCCN1c1ccc(N2CC[C@H](O)C2)c(C#N)c1,/,/,.,/,.,/
COc1ccc(CCn2c(O)c(/C=N/N3CCOCC3)c(=O)[nH]c2=O)cc1OC,.,.,.,.,42,.
Cc1ccc(OC(=O)N(C)C[C@@H]2OCc3ccccc3-c3c(n(C)c4ccccc34)C(=O)N([C@H](C)CO)C[C@H]2C)cc1,/,/,.,/,.,/
CCN(CC)c1ccc(/C=C2\C(=O)NC(=O)N(Cc3ccco3)C2=O)cc1,.,.,.,.,65.5,.
Cc1cccc(C2=NCC(=O)N(CC(=O)NCc3ccco3)c3sc4c(c32)CCCC4)c1,.,.,.,.,.,.
Oc1ccc2c3c1O[C@H]1c4[nH]c5c(c4CC4(O)C(C2)N(CC2CC2)CCC314)CC1(O)[C@H]2Cc3ccc(O)c4c3[C@@]1(CCN2CC1CC1)C5O4 (stereo not given in full),/,/,.,/,.,/
N#CC1c2ccccc2-n2nncc2CN1Cc1cc(Cl)cc(Cl)c1 (stereo not given),94.1,.,.,.,.,96.1
Cn1cccc1/C=C1/C(=O)NC(=S)N(Cc2ccc(F)cc2)C1=O,60,.,.,.,.,.
FC(F)(F)c1ccc2c(c1)N(CCCN1CCN(CCCl)CC1)c1ccccc1S2,68,.,.,.,.,.
COc1cc2c3c(c1OC)Oc1ccc(cc1)C[C@H]1c4c(cc(OC)c(OC)c4Oc4ccc(cc4)C[C@@H]3N(C)CC2)CCN1C,44.8,.,.,.,.,.
COc1ccc(Cc2cn(C)c(N)n2)cc1,/,/,.,/,.,/
C=C1C(=O)OC2CCN3CC=C(COC(=O)C(C)(O)C4(CO4)C1C)C23 (stereo not given),/,/,.,.,41,.
Cc1cc(/C=C2\C(=O)NC(=O)N(c3ccccc3F)C2=O)c(C)n1-c1cc(C(=O)O)cc(C(=O)O)c1,.,.,.,.,52,.
COC1=CC23CCCN2CCc2cc4c(cc2C3C1O)OCO4 (stereo not given),/,/,.,.,43.0,.
CC1C2Cc3ccc(O)cc3C1(C)CCN2CC1CC1 (stereo not given),/,/,.,/,.,/
COc1ccc2nc(-c3ccc(CN4CCC(n5c(=O)[nH]c6cc(Cl)ccc65)CC4)cc3)c(-c3ccccc3)nc2c1,/,/,.,/,.,/
Cn1cccc1/C=C1\C(=O)NC(=O)N(Cc2ccccc2)C1=O,.,.,.,.,.,.
O=C1/C(=C/c2ccccc2)C[C@@]2(O)[C@H]3Cc4ccc(O)c5c4[C@@]2(CCN3CC2CC2)C1O5 (stereo not given in full),69,.,/,.,/,65
CC1=CC(O)C(O)C2(C)C1CC1OC(=O)C(O)C3C(C)C(O)C4(O)OCC13C42 (stereo not given),.,.,/,.,/,.
COc1ccc(-c2ccc3c(c2)CN(c2cccc(Cl)c2)Cc2cnnn2-3)cc1,/,/,.,.,25.1,.
SMILES,Beta2AR agonist,Arr AP2 block,MBD2 inh,Rin1-Abl PPI inh,UHRF1 binding,ABHD5 PLIN5 PPI
CCc1ccc(N2C(=O)NC(=O)/C(=C\C=C\c3ccco3)C2=O)cc1,71,.,.,.,.,22
Cc1ccc2nc(-c3ccc(CN4CCC(n5c(=O)[nH]c6cc(Cl)ccc65)CC4)cc3)c(-c3ccccc3)nc2c1,/,/,.,/,.,/
CCOC(=O)[C@]12Cc3ccc4ccccc4c3[C@H]1N(Cc1ccccc1)C(=O)c1ccccc12,/,/,.,/,.,.
CC(=O)N1c2ccccc2C(c2ccccc2)=NCC1C(=O)NC1CCCCC1 (stereo not given),/,/,.,/,.,/
NN=C1C(Cl)=C(Cl)C(Cl)=C1Cl,/,/,.,.,40,.
CN1C(=O)NC(=O)/C(=C/c2ccc([N+](=O)[O-])o2)C1=O,.,.,.,/,65,/
O=C1NC(=O)N(Cc2ccco2)C(=O)/C1=C/c1cccn1CCOc1ccccc1Cl,.,.,.,.,49.9,.
O=C1C2CC=CCC2C(=O)N1SC(Cl)(Cl)Cl (stereo not given),/,/,.,/,.,/
CN(C)C(=O)Oc1ccc2c(c1)O/C(=C\c1cccc(Cl)c1)C2=O,53,.,.,.,.,.
CCC(C)C1NC(=O)C2CCCN2C(=O)C(CC(C)C)OC(=O)CCNC(=O)C(C)N(C)C(=O)C(C(C)C)N(C)C1=O (stereo not given),.,.,.,.,.,.
O=C1NC(=O)N(c2ccc(Br)cc2)C(=O)/C1=C/c1ccsc1,.,.,.,.,.,.
C=CCCC[C@@H]1OC(=O)CNC(=O)C([C@@H](C)CC)NC(=O)[C@@H]2CCCN2C(=O)C([C@@H](C)CC)OC(=O)[C@H](Cc2ccccc2)N(C)C(=O)[C@H](C(C)C)NC(=O)C1(C)C (stereo not given in full),/,/,.,.,.,22.4
O=C1NC(=S)NC(=O)C1=Cc1cccc2cc3ccccc3cc12,94,.,.,.,.,.
O=C(C[N+]12CCC(CC1)C(OC(=O)c1ccccc1)C2)c1ccc([N+](=O)[O-])cc1 (stereo not given),.,.,.,.,.,.
N#CSCC(=O)N1c2ccccc2CCc2ccccc21,52,.,.,.,.,.
COc1ccc(CCn2c(O)c(C=NCCN3CCCCC3)c(=O)[nH]c2=O)cc1OC,.,.,.,.,.,.
O=C1NC(=O)N(Cc2ccccc2)C(=O)/C1=C\c1ccco1,57.6,.,.,.,.,.
CC(C)CN1Cc2cc(-c3ccccc3)ccc2-n2nncc2C1,/,/,.,.,.,.
COc1ccc(-c2nc3ccc(Br)cn3c2CC(=O)N2CCCC2)cc1OC,/,/,.,/,23,.
COc1ccc(CN2C(=O)NC(=O)/C(=C/c3ccoc3)C2=O)cc1,.,.,.,.,21,.
CN(C)C(=O)Oc1ccc2c(c1)O/C(=C\c1ccc(Cl)cc1)C2=O,.,.,.,.,.,.
Cc1c2cnn(CC(=O)N3CCC4(CC3)OCCO4)c(=O)c2c(C)n1Cc1ccc(F)cc1,.,.,.,.,.,.
CC(=O)OC1C(O)C2=C3C4(C)C1C(C)(C)C(=O)CC4C3(O)C(OC(C)=O)C1(CC1C)C2=O (stereo not given),/,/,.,/,.,22
CCN(CC)c1ccc(/C=C2/C(=O)NC(=O)N(CC3CCCO3)C2=O)cc1 (stereo not given),.,.,.,.,.,.
COCCNC(=O)Cn1cc(C=C2C(=O)NC(=O)NC2=O)c2ccccc21,.,.,.,.,.,22
CC12Cc3cnoc3C=C1CCC1C2CCC2(C)C1CCC2(C)O (stereo not given),.,.,.,.,.,.
